Most compounds without a hit are left out; they make up all but 4.1% or so of the library.
KCNQ1 block – blocks the human KCNQ1 potassium channel. CHO-K1 KCNQ1, FluxOR thallium flux fluorescence; hits give high values. P51787. 310,000 compounds, 1.3% hits. AID 2642. B-score at 10 µM;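 active = compounds whose thallium flux B-score, printed positive for inhibition, exceeds three library SD while starting fluorescence stays within three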;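 also: channel opened by potassium depolarization with thallium stimulus after 20 min compound exposure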
Cl transport mod – KCC2 (human) Cl- transport modulation; 190,000 compounds, 2.2% hits; Q9H2X9; B-score of Tl+ flux slope (higher = more flux/activation; lower = inhibition) at 10 µM; KCC2 cells, thallium flux FluoZin-2 fluorescence;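 active = thallium flux slope and its plate-corrected score both differing from the plate sample mean at a set confidence after two filtering rounds, in either direction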;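 also: slope of fluorescence scaled to starting intensity during 10 to 20 s after thallium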
KCNK9 block – inhibitors of human KCNK9 two-pore domain potassium channel; Q9NPC2; HEK293 KCNK9, FluxOR thallium flux fluorescence; hits give low values; B-score at 10 µM; 310,000 compounds, 1.2% hits;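 active = ratio B-score over 3 SD below the library mean, with starting fluorescence within 5 SD of its mean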;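 also: negative B-score means less thallium flux so channel inhibition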
hERG protect – compounds protecting human hERG from proarrhythmic drug block | Q12809 | 310,000 compounds, 0.51% hits | AID 1511 | CHO-hERG, FluxOR thallium flux, dofetilide IC70 present | activation (rescue from dofetilide block), less the hit threshold, % at 10 µM;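 active = activation above the mean of controls blocked by dofetilide plus 5 SD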;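 also: thallium influx through hERG after potassium depolarization seen as dye fluorescence rise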
KCNK3 block – human KCNK3 channel inhibition, primary screen | CHO-KCNK3 thallium flux, FluxOR fluorescence; hits give low values | 340,000 compounds, 0.84% hits | B-score at 10 µM;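 active = B-score under library mean minus 4 SD, starting fluorescence ratio at most library mean plus 5 SD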;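 also: more negative B-score means stronger inhibition of thallium flux through KCNK3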
Target sequence (O14649 whole entry, looked up): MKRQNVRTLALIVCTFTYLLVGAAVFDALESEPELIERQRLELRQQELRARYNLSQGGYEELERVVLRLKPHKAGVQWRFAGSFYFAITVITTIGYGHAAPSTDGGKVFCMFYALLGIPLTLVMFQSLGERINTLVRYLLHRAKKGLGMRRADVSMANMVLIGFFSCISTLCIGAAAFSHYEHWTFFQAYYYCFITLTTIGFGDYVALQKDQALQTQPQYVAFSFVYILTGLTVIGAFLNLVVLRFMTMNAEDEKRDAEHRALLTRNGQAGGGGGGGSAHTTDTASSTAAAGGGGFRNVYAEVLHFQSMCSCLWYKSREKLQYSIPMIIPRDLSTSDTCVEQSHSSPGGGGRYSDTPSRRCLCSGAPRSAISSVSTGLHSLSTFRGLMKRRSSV
KCNQ1 pot – potentiators or activators of human KCNQ1 potassium channel; CHO-K1 KCNQ1, thallium flux FluxOR fluorescence; hits give high values; P51787; 310,000 compounds, 0.35% hits; B-score at 10 µM; AID 2648;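 active = fluorescence ratio B-score, a plate-corrected score, at least three library SD, with initial intensity B-score within 5 SD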
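Doses: Single concentration per compound, DMSO matched to controls | Test system: KCNQ1-transfected CHO-K1 cells | Timing: 90 min dye loading and 20 min compound exposure, both at room temperature | Measured by: Kinetic FluxOR thallium fluorescence, 10-s 1-Hz baseline, 110-s post-stimulus read | Medium: Assay buffer with matched DMSO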
KCNK9 block conf – confirmation of human KCNK9 potassium channel inhibitors. 4,900 compounds, 43% hits. shares compounds with KCNK9 block. HEK293 KCNK9 cells, FluxOR thallium flux fluorescence. inhibition, % at 10 µM;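 active = thallium signal inhibited by more than 5 SD of the compound-free buffer control wells, on both duplicate plates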;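 also: 0% = assay buffer control wells without compound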
Kir2-1 spec – selectivity of KCNK9 modulators against mouse Kir2.1; shares compounds with KCNK9 block; Kir2.1 cells, FluxOR thallium flux fluorescence; inhibition, % at 10 µM; 4,900 compounds, 4% hits;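 active = thallium signal drop more than 5 SD beyond the mean of the no-compound control wells, seen in both duplicate plates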;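 also: signal is fluorescence rise after thallium addition divided by baseline fluorescence; plate controls were assay buffer only for no effect and full block by chlorpromazine control for full effect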
HEK293 Tl ctr – second check of KCNK9 modulator effects in non-induced HEK293 cells; shares compounds with KCNK9 block; FluxOR thallium flux; inhibition, % at 10 µM; 4,900 compounds, 40% hits; AID 492997;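 active = thallium signal drop beyond 5 SD of the untreated control mean, on both duplicate plates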;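 also: plate controls were buffer only IC0 wells for no effect and SID17386958 at its maximal inhibitory level for full effect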
* marks the source's active call; other numbers are inactive results; i = inactive; nt = not tested or not shown.

SMILES	KCNQ1 block	Cl transport mod	KCNK9 block	hERG protect	KCNK3 block	KCNQ1 pot	KCNK9 block conf	Kir2-1 spec	HEK293 Tl ctr
COc1ccc(CCNC(=O)N2c3ccccc3Sc3ccccc32)cc1	i	nt	i	-9	i	i	i	i	i
Cc1c(C(=O)c2ccc(Cl)cc2Cl)cnc2cc3c(cc12)OCO3	i	0.77	-16*	-11	i	i	62%*	i	30%*
CCOC(=O)C1=NN(c2ccccc2)C2C(=O)N(c3ccccc3OC)C(=O)C12 (stereo not drawn)	i	0.25	i	-8	i	i	nt	nt	nt
Clc1ccccc1OCc1nc(-c2ccccn2)no1	i	-2.4	i	-9	i	i	nt	nt	nt
Cn1c(Cc2cccs2)nnc1SCC(=O)Nc1ccc(C(N)=O)cc1	i	nt	i	-9	i	i	nt	nt	nt
O=C(NCc1ccccc1)c1onc(CSc2ccc(F)cc2)c1C(=O)NCc1ccccc1	i	nt	i	-5	i	i	i	i	i
COc1ccc(NCc2nc3ccccc3n2CCOc2ccccc2)cc1	i	-0.088	-11*	-5	i	i	i	i	33%*
Cc1ccccc1OCc1nc2ccccc2c(=O)n1/N=C/c1c[nH]c2ccccc12	i	-0.3	i	-4	i	i	nt	nt	nt
Cc1oc(-c2cccc(Cl)c2)nc1CS(=O)(=O)CC(=O)NCCCN1CCOCC1	i	nt	i	-11	i	i	nt	nt	nt
COc1ccccc1-c1nnc(SCC(=O)Nc2ccc(N3CCOCC3)cc2)n1N	nt	nt	nt	nt	i	nt	nt	nt	nt
COc1ccc(-c2cc(C(=O)NNC(=S)NC(=O)c3c(-c4ccccc4)noc3C)[nH]n2)cc1	i	-0.45	i	-10	i	i	nt	nt	nt
COc1ccccc1NC(=O)Nc1nnc(C(C)c2ccccc2)s1 (stereo not drawn)	i	nt	-10*	-11	i	i	56%*	i	24%*
O=C(N/N=C/c1c[nH]c2ccc(Br)cc12)c1ccn(Cc2ccc(Cl)cc2)n1	i	1.5	-15*	-4	i	i	49%*	i	i
COc1ccc(-c2nc(CS(=O)CC(=O)NCc3ccc(Cl)cc3)c(C)o2)cc1OC (stereo not drawn)	i	nt	i	-13	i	i	nt	nt	nt
CCC(=O)NC(=S)NNC(=O)c1ccc(O)cc1	i	0.65	-8.2*	-5	i	i	i	i	27%*
CC(C)(C)OC(=O)N1CCN(c2ccc(CNC(=O)c3ccc(Cl)cc3)cc2)CC1	i	nt	i	-2	i	i	i	i	i
O=S(=O)(/C=C/c1cccc(Br)c1)N1CCOCC1	i	nt	i	-3	i	i	nt	nt	nt
CC(C)(C)c1nnc(NS(=O)(=O)c2ccc(F)cc2)s1	nt	nt	nt	nt	i	nt	nt	nt	nt
CCOC(=O)c1ccc(NC(=O)NNS(=O)(=O)c2cc(OC)ccc2OC)cc1	i	nt	i	-6	i	i	nt	nt	nt
O=C(NC1CC2CCC1C2)c1ccc(CN2CCOCC2)cc1 (stereo not drawn)	i	-0.59	i	-5	i	i	nt	nt	nt
CSc1ccccc1OCc1cc(C(=O)N2CCc3sccc3C2)no1	i	nt	i	-7	i	i	i	i	i
COc1ccc(NC(=O)c2cc(-c3cccnc3)nc3c(C)c(C)ccc23)c(OC)c1	i	nt	i	-18	i	i	i	i	i
NC(=O)CC(NC(=O)c1ccc(Br)cc1)c1ccc(NC2CCCCCCC2)c([N+](=O)[O-])c1 (stereo not drawn)	i	nt	-11*	-1	i	i	i	i	33%*
C=C1CCN([C@@H](Cc2ccccc2)C(=O)NC2CCN(Cc3ccccc3)CC2)S(=O)(=O)c2ccccc21	i	nt	i	-12	i	i	nt	nt	nt
Cc1ccc(C(=O)NC(=S)Nc2ccccc2C(F)(F)F)cc1C	i	nt	i	-3	i	i	nt	nt	nt
SMILES	KCNQ1 block	Cl transport mod	KCNK9 block	hERG protect	KCNK3 block	KCNQ1 pot	KCNK9 block conf	Kir2-1 spec	HEK293 Tl ctr
Fc1cnc(Cl)nc1NC1CCCCC1	i	nt	i	-5	i	i	nt	nt	nt
O=C(Nc1nc(-c2cccs2)c(-c2ccccc2)s1)c1ccco1	i	nt	-9*	-16	i	i	62%*	i	26%*
COc1ccc(CN(C)CC(=O)NC(=O)NCc2ccccc2)c(OC)c1	i	-1.3	i	-5	i	i	i	i	i
O=C(N/N=C\c1cccc(Cl)c1)c1ccc(Cn2cc(Br)c([N+](=O)[O-])n2)o1	i	-0.53	-16*	-10	i	i	68%*	i	32%*
Cc1nc2c(C(=O)N3CCCC3)cnn2c(C)c1Cc1c(F)cccc1Cl	i	-1.2	i	-11	i	i	nt	nt	nt
O=c1[nH]c(COc2ccccc2)nc2ccccc12	i	nt	i	1	i	i	nt	nt	nt
CCC(C)C(=O)Nc1ccc(S(=O)(=O)N2CCCC2)cc1 (stereo not drawn)	i	nt	i	-5	i	i	nt	nt	nt
Cc1ccc(OC(C)C(=O)N2CC(=O)Nc3ccccc32)c(C)c1 (stereo not drawn)	i	nt	i	-1	i	i	nt	nt	nt
CCOc1cc(C(=O)Nc2ccc(S(=O)(=O)NC3=NCCCCC3)cc2)cc(Br)c1OC	i	nt	i	-13	i	i	nt	nt	nt
CCCn1c(=O)c(C(=O)NNC(=O)Cc2ccccc2)c(O)c2ccccc21	i	nt	i	-3	i	i	nt	nt	nt
COC(=O)c1cc(NC(=O)COC(=O)C2CCC2)cc(C(=O)OC)c1	i	nt	i	-10	i	i	nt	nt	nt
O=C(COc1ccccc1Cl)Nc1nnc(S(=O)(=O)N2CCCCCC2)s1	i	nt	i	-8	i	i	nt	nt	nt
CCOC(=O)/C(C#N)=C/c1ccc(OC)c(OC)c1	i	-0.59	i	-10	i	i	nt	nt	nt
CCN(CC)S(=O)(=O)c1cccc(NC(=O)CCSc2ccc(Cl)cc2)c1	i	-0.18	i	-11	i	i	i	i	i

High-throughput results: PubChem BioAssay, several laboratories
